{
  "source": "paper PMC3718025",
  "about": "(Bioconjugate chemistry, 2011)",
  "tested_on": "luciferase expression in M21+GL3 cells",
  "experiment": "Luciferase knockdown",
  "type": "cell-based, human",
  "conditions": "25 nM, no transfection agent; 4 h serum free, then 2% serum to 96 h",
  "method_in_brief": "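M21+GL3 stable clone made by nucleoporation with pGL3-promoter plus pcDNA3.1/hygro (10:1), selected two weeks in 500 μg/ml hygromycin B. siRNA added 4 h at 37°C in serum-free OPTI-MEM, then serum added to 2% and incubated to 96 h total. Lipofectamine 2000-complexed siRNA served as positive control, its medium swapped to DMEM-H with 2% serum. Lysate luminescence read and normalized to total cellular protein.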",
  "data": [
    {"substance": "AccGAAAGGucuuAccGGAdTsdTX2 (head to tail) [compound 14]", "values": [
      {"measurement": "reduction in luciferase", "value": 70, "unit": "%"}
    ]}
  ]
}
